Active and inactive are the calls of the source. No cut-off for these calls is given here.
Assays:
[1] = system: MDA-MB-435; test: Cytotoxicity against human MDA-MB-435 cells incubated for 72 hrs by MTT assay; format: functional; conditions: MDA-MB-435, 72 h
Method in brief: (§1)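 MTT assay. Cells seeded at 5 × 10³/well and grown 24 h at 37 °C, 5% CO₂. Compounds added at several concentrations in triplicate wells, with 0.1% DMSO control, for 72 h. MTT then added for 4 h, formazan dissolved in DMSO, and absorbance read at 570 nm. GI₅₀ by Logit method; three experiments.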

[2] = system: HCT-116; test: Cytotoxicity against human HCT116 cells incubated for 72 hrs by MTT assay; format: functional; conditions: HCT-116, 72 h; method in brief: as §1
[3] = system: A549; test: Cytotoxicity against human A549 cells incubated for 72 hrs by MTT assay; format: functional; conditions: A549, 72 h; method in brief: as §1
[4] = target: T1, DNA topoisomerase 1 (Homo sapiens) (UniProt P11387); test: Inhibition of Top1 assessed as suppression of supercoiled pBR322 DNA relaxation measuring appearance of short DNA fragments at 100 uM incubated for 15 mins by electrophoresis method
T1 sequence (whole entry): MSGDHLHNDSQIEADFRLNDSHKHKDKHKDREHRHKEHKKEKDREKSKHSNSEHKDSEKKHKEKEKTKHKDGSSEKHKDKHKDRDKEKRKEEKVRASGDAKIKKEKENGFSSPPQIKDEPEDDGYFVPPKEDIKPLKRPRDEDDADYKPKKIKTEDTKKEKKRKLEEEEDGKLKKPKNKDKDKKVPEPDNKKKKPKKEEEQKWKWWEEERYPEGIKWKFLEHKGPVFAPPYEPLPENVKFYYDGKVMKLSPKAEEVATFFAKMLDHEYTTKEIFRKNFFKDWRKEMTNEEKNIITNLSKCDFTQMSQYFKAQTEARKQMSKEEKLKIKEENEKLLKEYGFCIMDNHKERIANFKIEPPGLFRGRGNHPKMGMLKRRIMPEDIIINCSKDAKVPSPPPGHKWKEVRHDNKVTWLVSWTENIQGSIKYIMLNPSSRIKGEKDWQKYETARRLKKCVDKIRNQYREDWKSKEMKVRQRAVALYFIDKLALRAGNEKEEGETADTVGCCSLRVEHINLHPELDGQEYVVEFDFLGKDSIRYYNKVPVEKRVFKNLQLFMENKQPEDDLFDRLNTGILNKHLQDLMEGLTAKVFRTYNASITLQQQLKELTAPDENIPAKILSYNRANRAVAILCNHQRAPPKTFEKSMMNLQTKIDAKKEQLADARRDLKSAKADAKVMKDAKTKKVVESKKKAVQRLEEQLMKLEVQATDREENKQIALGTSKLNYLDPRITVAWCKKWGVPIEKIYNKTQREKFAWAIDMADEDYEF

Row | SMILES | GI50 [1] | GI50 [2] | GI50 [3] | inhibition [4]
1 | CN1c2ccccc2C(=O)N2CCc3c([nH]c4ccc(Br)cc34)C21 (configuration not stated) | 37.6 µM | > 200 µM | > 200 µM | 
2 | Cc1ccc2c(c1)c1c(n2C(=O)c2ccc(Cl)cc2)C2N(CC1)C(=O)c1ccccc1N2C (configuration not stated) | 1.14 µM | 11.4 µM | > 200 µM | 
3 | CN1c2ccc(NC(=O)C3CC3)cc2C(=O)N2CCc3c([nH]c4ccccc34)C21 (configuration not stated) | > 200 µM | 187 µM | > 200 µM | 
4 | CN1c2cccc(Cl)c2C(=O)N2CCc3c([nH]c4ccccc34)C21 (configuration not stated) | 1.43 µM | 4.56 µM | 5.65 µM | 
5 | CN1c2ccccc2C(=O)N2CCc3c(n(C(=O)c4ccc(Cl)cc4)c4ccc(Cl)cc34)C21 (configuration not stated) | 72.7 µM | > 200 µM | > 200 µM | 
6 | CN1c2ccccc2CN2CCc3c([nH]c4ccccc34)C21 (configuration not stated) | 16.2 µM | > 200 µM | > 200 µM | 
7 | CN1c2ccccc2C(=O)N2CCc3c(n(C(=O)c4ccc(Cl)cc4)c4ccc(Br)cc34)C21 (configuration not stated) | 38.7 µM | 19.7 µM | 22.5 µM | 
8 | COc1ccc2[nH]c3c(c2c1)CCN1C(=O)c2cc([N+](=O)[O-])ccc2N(C)C31 (configuration not stated) | > 200 µM | 0.15 µM | > 200 µM | 
9 | COc1ccc2c(c1)C(=O)N1CCc3c([nH]c4ccccc34)C1N2C (configuration not stated) | 0.29 µM | 1.25 µM | 0.94 µM | 
10 | CN1c2ccccc2CN2CCc3c(n(C(=O)c4ccc(Cl)cc4)c4ccccc34)C21 (configuration not stated) | 96 µM | > 200 µM | > 200 µM | 
11 | COc1ccc2[nH]c3c(c2c1)CCn1c-3nc2ccc(F)cc2c1=O | > 200 µM | 138 µM | > 200 µM | 
12 | O=c1c2cc(F)ccc2nc2n1CCc1c-2[nH]c2ccccc12 | 15.9 µM | 20 µM | 47.2 µM | 
13 | COc1ccc2[nH]c3c(c2c1)CCN1C(=O)c2cc(F)ccc2N(C)C31 (configuration not stated) | < 0.003 µM | 0.78 µM | 200 µM | 
14 | O=C1c2ccccc2OC2c3[nH]c4ccccc4c3CCN12 (configuration not stated) | 3.13 µM | 3.03 µM | 2.4 µM | 
15 | CN1c2ccc(I)cc2C(=O)N2CCc3c([nH]c4ccccc34)C21 (configuration not stated) | 2.94 µM | > 200 µM | > 200 µM | 
16 | CN1c2ccc(N3CCC3)cc2C(=O)N2CCc3c([nH]c4ccccc34)C21 (configuration not stated) | 0.2 µM | 3.85 µM | > 200 µM | 
17 | O=C1c2cc(F)ccc2NC2c3[nH]c4ccccc4c3CCN12 (configuration not stated) | > 200 µM | > 200 µM | > 200 µM | 
18 | CN1c2ccccc2C(=O)N2CCc3c([nH]c4ccc([N+](=O)[O-])cc34)C21 (configuration not stated) | > 200 µM | > 200 µM | > 200 µM | 
19 | CN1c2ccccc2C(=S)N2CCc3c([nH]c4ccccc34)C21 (configuration not stated) | 12.2 µM | 46.5 µM | 90.7 µM | 

Row | SMILES | GI50 [1] | GI50 [2] | GI50 [3] | inhibition [4]
20 | COc1ccc2[nH]c3c(c2c1)CCN1C(=O)c2c(OC)cccc2N(C)C31 (configuration not stated) | 21 µM | 42 µM | 98 µM | 
21 | COc1ccc2[nH]c3c(c2c1)CCN1C(=S)c2ccccc2N(C)C31 (configuration not stated) | 3.69 µM | 21.4 µM | 106 µM | 
22 | CN1c2ccccc2C(=O)N2CCc3c([nH]c4ccc(I)cc34)C21 (configuration not stated) | 0.26 µM | 0.78 µM | 11.4 µM | 
23 | COc1ccc2[nH]c3c(c2c1)CCN1C(=O)c2cc(Cl)ccc2N(C)C31 (configuration not stated) | 2 µM | 0.004 µM | 13 µM | 
24 | CN1c2ccccc2C(=O)N2CCc3c([nH]c4ccc(OCC5CO5)cc34)C21 (configuration not stated) | 0.61 µM | 2.98 µM | 48.9 µM | 
25 | COc1cccc2c1C(=O)N1CCc3c([nH]c4ccccc34)C1N2C (configuration not stated) | 22.3 µM | 19.7 µM | 128 µM | 
26 | O=C1c2ccccc2OC2c3c(c4ccccc4n3C(=O)c3ccc(Cl)cc3)CCN12 (configuration not stated) | > 200 µM | > 200 µM | > 200 µM | 
27 | Cc1cccc2c1C(=O)N1CCc3c([nH]c4ccccc34)C1N2C (configuration not stated) | 20.2 µM | 13.1 µM | 14.3 µM | 
28 | CC(=O)Nc1ccc2c(c1)C(=O)N1CCc3c([nH]c4ccccc34)C1N2C (configuration not stated) | 59.1 µM | 70.5 µM | > 200 µM | 
29 | CN1c2ccccc2C(=O)N2CCc3c([nH]c4ccc(F)cc34)C21 (configuration not stated) | 27.4 µM | 8.56 µM | 6.85 µM | 
30 | CC[C@@]1(O)C(=O)OCc2c1cc1n(c2=O)Cc2cc3c(CN(C)C)c(O)ccc3nc2-1 [TOPOTECAN] | 0.034 µM | 0.4 µM | 3.96 µM | 
31 | COc1ccc2c(c1)c1c(n2C(=O)c2ccc(Cl)cc2)C2N(CC1)C(=O)c1ccccc1N2C (configuration not stated) | 11.8 µM | 71 µM | 87.2 µM | 
32 | COc1ccc2c(c1)C(=O)N1CCc3c([nH]c4ccc(OC)cc34)C1N2C (configuration not stated) | 9.8 µM | 0.033 µM | > 200 µM | 
33 | COc1ccc2c(c1)C(=O)N1CCc3c(n(C(=O)c4ccc(Cl)cc4)c4ccccc34)C1N2C (configuration not stated) | 184 µM | 88.7 µM | > 200 µM | 
34 | COc1ccc2c(c1)C(=O)N1CCc3c([nH]c4ccc(O)cc34)C1N2C (configuration not stated) | 0.66 µM | 0.07 µM | 1.6 µM | 
35 | CCCOc1ccc2[nH]c3c(c2c1)CCN1C(=O)c2ccccc2N(C)C31 (configuration not stated) | 3.07 µM | 8.05 µM | > 200 µM | 
36 | COc1ccc2[nH]c3c(c2c1)CCN1C(=O)c2cc(F)ccc2NC31 (configuration not stated) | 18.5 µM | 26.7 µM | 60.1 µM | 
37 | CN1c2ccccc2C(=O)N2CCc3c([nH]c4ccc(OCc5ccccc5)cc34)C21 (configuration not stated) | 41.2 µM | > 200 µM | > 200 µM | 
38 | C#CCN(CC#C)c1ccc2c(c1)C(=O)N1CCc3c([nH]c4ccccc34)C1N2C (configuration not stated) | 2.03 µM | 0.21 µM | > 200 µM | 

Row | SMILES | GI50 [1] | GI50 [2] | GI50 [3] | inhibition [4]
39 | CN1c2ccc(Br)cc2C(=O)N2CCc3c([nH]c4ccccc34)C21 (configuration not stated) | 1.5 µM | 14.1 µM | 14.5 µM | 
40 | CN1c2cc(Cl)ccc2C(=O)N2CCc3c([nH]c4ccccc34)C21 (configuration not stated) | > 200 µM | > 200 µM | > 200 µM | 
41 | COc1ccc2[nH]c3c(c2c1)CCN1C(=O)c2ccccc2N(C)C31 (configuration not stated) | 8.97 µM | > 200 µM | > 200 µM | 
42 | CN1c2ccccc2C(=O)N2CCc3c([nH]c4ccc(OC(=O)C5CC5)cc34)C21 (configuration not stated) | 0.08 µM | 0.01 µM | 1.9 µM | 
43 | CN1c2cccc(F)c2C(=O)N2CCc3c([nH]c4ccccc34)C21 (configuration not stated) | 42.6 µM | > 200 µM | 200 µM | 
44 | CN1c2ccccc2C(=S)N2CCc3c(n(C(=O)c4ccc(Cl)cc4)c4ccccc34)C21 (configuration not stated) | > 200 µM | > 200 µM | > 200 µM | 
45 | CN1c2ccccc2C(=O)N2CCc3c([nH]c4ccc(Cl)cc34)C21 (configuration not stated) | > 200 µM | > 200 µM | > 200 µM | 
46 | CN1c2ccc([N+](=O)[O-])cc2C(=O)N2CCc3c([nH]c4ccccc34)C21 (configuration not stated) | > 200 µM | > 200 µM | > 200 µM | 
47 | Cc1cccc2c1N(C)C1c3[nH]c4ccccc4c3CCN1C2=O (configuration not stated) | 0.084 µM | 0.011 µM | 0.23 µM | Active
48 | Cc1ccc2c(c1)C(=O)N1CCc3c([nH]c4ccccc34)C1N2C (configuration not stated) | 0.32 µM | 0.61 µM | 32.2 µM | 
49 | CN1c2ccc(Br)cc2C(=O)N2CCc3c(n(C(=O)c4ccc(Cl)cc4)c4ccccc34)C21 (configuration not stated) | 8.72 µM | 39.7 µM | > 200 µM | 
50 | COc1cc2c(cc1OC)N(C)C1c3[nH]c4ccccc4c3CCN1C2=O (configuration not stated) | 8.97 µM | > 200 µM | > 200 µM | 
51 | Cc1ccc2[nH]c3c(c2c1)CCN1C(=O)c2ccccc2N(C)C31 (configuration not stated) | > 200 µM | > 200 µM | > 200 µM | 
52 | COc1ccc2c(c1)N(C)C1c3[nH]c4ccccc4c3CCN1C2=O (configuration not stated) | > 200 µM | > 200 µM | > 200 µM | 
53 | CN1c2ccccc2C(=O)N2CCc3c([nH]c4c([N+](=O)[O-])cc([N+](=O)[O-])cc34)C21 (configuration not stated) | 0.16 µM | > 200 µM | > 200 µM | 
54 | C#CCOc1ccc2[nH]c3c(c2c1)CCN1C(=O)c2ccccc2N(C)C31 (configuration not stated) | 4.39 µM | 14 µM | > 200 µM | 
55 | CN1c2ccccc2C(=O)N2CCc3c(n(C(=O)c4ccc(Cl)cc4)c4ccc(O)cc34)C21 (configuration not stated) | < 0.002 µM | 0.05 µM | 26.6 µM | 
56 | CCOc1ccc2[nH]c3c(c2c1)CCN1C(=O)c2ccccc2N(C)C31 (configuration not stated) | 5.93 µM | 19.2 µM | > 200 µM | 
57 | CCc1c2c(nc3ccc(OC(=O)N4CCC(N5CCCCC5)CC4)cc13)-c1cc3c(c(=O)n1C2)COC(=O)[C@]3(O)CC [IRINOTECAN] | 12.2 µM | 7.1 µM | 5 µM | 

From ChEMBL document CHEMBL2169847, “New tricks for an old natural product: discovery of highly potent evodiamine derivatives as novel antitumor agents by systemic structure-activity relationship analysis and biological evaluations” (J Med Chem, 2012)
